Data on 3 compounds can be found in ChEMBL document CHEMBL4118098, “Discovery of DS28120313 as a potent orally active hepcidin production inhibitor: Design and optimization of novel 4,6-disubstituted indazole derivatives” (Bioorg Med Chem Lett, 2017).

The target of series [1] is Vascular endothelial growth factor receptor 1 (Homo sapiens) (UniProt P17948). Briefly: Inhibition of FLT1 (unknown origin) at 0.19 uM relative to control.
For series [2], the target named is Homeodomain-interacting protein kinase 3 (Homo sapiens) (UniProt Q9H422). Briefly: Inhibition of HIPK3 (unknown origin) at 0.19 uM relative to control.
In series [3] the target is Serine/threonine-protein kinase Nek6 (Homo sapiens) (UniProt Q9HC98). Kind of series: Inhibition of NEK6 (unknown origin) at 0.19 uM relative to control.
Series [4] has as its target Tyrosine-protein kinase Lyn (Homo sapiens) (UniProt P07948). Kind of series: Inhibition of LYN (unknown origin) at 0.19 uM relative to control.
Series [5] deals with Mitogen-activated protein kinase 14 (Homo sapiens) (UniProt Q16539). Briefly: Inhibition of p38a (unknown origin) at 0.19 uM relative to control.
Series [6] addresses Serine/threonine-protein kinase Nek2 (Homo sapiens) (UniProt P51955). Kind of series: Inhibition of NEK2 (unknown origin) at 0.19 uM relative to control.
Series [7] deals with NT-3 growth factor receptor (Homo sapiens) (UniProt Q16288). Kind of series: Inhibition of TRKC (unknown origin) at 0.19 uM relative to control.
Series [8] addresses Serine/threonine-protein kinase 24 (Homo sapiens) (UniProt Q9Y6E0). Briefly: Inhibition of MST3 (unknown origin) at 0.19 uM relative to control.
Series [9] has as its target MAP/microtubule affinity-regulating kinase 4 (Homo sapiens) (UniProt Q96L34). Briefly: Inhibition of MARK4 (unknown origin) at 0.19 uM relative to control.
Series [10] concerns the target Tyrosine-protein kinase Fes/Fps (Homo sapiens) (UniProt P07332). Kind of series: Inhibition of FES (unknown origin) at 0.164 uM relative to control.
Series [11] concerns the target Tyrosine-protein kinase ABL2 (Homo sapiens) (UniProt P42684). Kind of series: Inhibition of Arg (unknown origin) at 0.164 uM relative to control.
Series [12] has as its target Dual specificity tyrosine-phosphorylation-regulated kinase 3 (Homo sapiens) (UniProt O43781). Briefly: Inhibition of DYRK3 (unknown origin) at 0.164 uM relative to control.
For series [13], the target named is Serine/threonine-protein kinase 10 (Homo sapiens) (UniProt O94804). Briefly: Inhibition of LOK (unknown origin) at 0.164 uM relative to control.
The target of series [14] is Serine/threonine-protein kinase 24 (Homo sapiens) (UniProt Q9Y6E0). Briefly: Inhibition of MST3 (unknown origin) at 0.164 uM relative to control.
Series [15] has as its target Serine/threonine-protein kinase 25 (Homo sapiens) (UniProt O00506). Kind of series: Inhibition of YSK (unknown origin) at 0.164 uM relative to control.
In series [16] the target is Proto-oncogene tyrosine-protein kinase Src (Homo sapiens) (UniProt P12931). Kind of series: Inhibition of SRC (unknown origin) at 0.164 uM relative to control.
The next series is filed under the species Homo sapiens. Briefly: Inhibition of PKA (unknown origin) at 0.164 uM relative to control.
A short description of series [17]: Fraction unbound in mouse plasma. In kind it is ADME, cell-free.
Series [18] has as its target Calcium/calmodulin-dependent protein kinase type II subunit gamma (Homo sapiens) (UniProt Q13555). Kind of series: Inhibition of CaMK2-gamma (unknown origin) at 0.164 uM relative to control.
In series [19] the target is SRSF protein kinase 3 (Homo sapiens) (UniProt Q9UPE1). Kind of series: Inhibition of MSSK1 (unknown origin) at 0.164 uM relative to control.
Series [20] addresses MAP kinase-interacting serine/threonine-protein kinase 2 (Homo sapiens) (UniProt Q9HBH9). Kind of series: Inhibition of MNK2 (unknown origin) at 0.164 uM relative to control.
The nature of series [21]: AUC in C57BL/6J mouse at 30 mg/kg, po by LC-MS/MS analysis. Type of series: ADME, organism-based. Particulars: in vivo. An outline of the steps: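 C57BL/6J mice received a single oral dose of 30 mg/kg as a suspension in 0.5% methylcellulose. Plasma Cmax and AUC are reported as the average of two animals.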
For series [22], the target named is Ephrin type-A receptor 5 (Homo sapiens) (UniProt P54756). Briefly: Inhibition of EPHA5 (unknown origin) at 0.164 uM relative to control.
For series [23], the target named is Casein kinase I isoform gamma-3 (Homo sapiens) (UniProt Q9Y6M4). Kind of series: Inhibition of CK1-gamma3 (unknown origin) at 0.45 uM relative to control.
The target in series [24] is T1, Tyrosine-protein kinase TXK (Homo sapiens) (UniProt P42681).
T1 sequence (whole entry): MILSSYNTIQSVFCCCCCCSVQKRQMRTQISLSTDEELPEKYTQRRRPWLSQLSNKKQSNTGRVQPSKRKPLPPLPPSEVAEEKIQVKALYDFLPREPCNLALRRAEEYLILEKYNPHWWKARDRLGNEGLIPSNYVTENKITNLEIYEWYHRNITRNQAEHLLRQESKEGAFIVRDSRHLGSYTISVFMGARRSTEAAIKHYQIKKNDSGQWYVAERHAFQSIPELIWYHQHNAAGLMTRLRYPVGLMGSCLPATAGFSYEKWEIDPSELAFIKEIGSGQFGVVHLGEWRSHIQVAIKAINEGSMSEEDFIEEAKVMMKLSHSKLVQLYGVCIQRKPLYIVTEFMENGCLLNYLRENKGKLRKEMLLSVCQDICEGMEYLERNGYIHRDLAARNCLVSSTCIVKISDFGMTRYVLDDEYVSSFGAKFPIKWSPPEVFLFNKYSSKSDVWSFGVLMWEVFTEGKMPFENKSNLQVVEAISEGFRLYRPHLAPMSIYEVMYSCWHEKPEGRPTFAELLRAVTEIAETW
Briefly: Inhibition of TXK (unknown origin) at 0.45 uM relative to control.

Series [25] addresses T2, MAP kinase-activated protein kinase 5 (Homo sapiens) (UniProt Q8IW41).
T2 sequence (whole entry): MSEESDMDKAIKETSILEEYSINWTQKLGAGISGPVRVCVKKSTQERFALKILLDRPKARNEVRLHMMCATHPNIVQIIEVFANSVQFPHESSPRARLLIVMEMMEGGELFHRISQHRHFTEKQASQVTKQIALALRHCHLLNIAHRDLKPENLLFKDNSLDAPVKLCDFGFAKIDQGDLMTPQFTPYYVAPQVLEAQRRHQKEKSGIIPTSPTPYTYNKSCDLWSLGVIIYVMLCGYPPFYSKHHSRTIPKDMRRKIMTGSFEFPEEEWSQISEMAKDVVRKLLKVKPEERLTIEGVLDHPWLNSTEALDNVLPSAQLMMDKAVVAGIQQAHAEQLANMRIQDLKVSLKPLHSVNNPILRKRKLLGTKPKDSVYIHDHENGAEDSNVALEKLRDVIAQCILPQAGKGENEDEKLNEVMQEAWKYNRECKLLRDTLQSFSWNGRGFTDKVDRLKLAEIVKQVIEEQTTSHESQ
Briefly: Inhibition of PRAK (unknown origin) at 0.45 uM relative to control.

Serine/threonine-protein kinase 24 (Homo sapiens), sequence (Q9Y6E0 whole entry, looked up): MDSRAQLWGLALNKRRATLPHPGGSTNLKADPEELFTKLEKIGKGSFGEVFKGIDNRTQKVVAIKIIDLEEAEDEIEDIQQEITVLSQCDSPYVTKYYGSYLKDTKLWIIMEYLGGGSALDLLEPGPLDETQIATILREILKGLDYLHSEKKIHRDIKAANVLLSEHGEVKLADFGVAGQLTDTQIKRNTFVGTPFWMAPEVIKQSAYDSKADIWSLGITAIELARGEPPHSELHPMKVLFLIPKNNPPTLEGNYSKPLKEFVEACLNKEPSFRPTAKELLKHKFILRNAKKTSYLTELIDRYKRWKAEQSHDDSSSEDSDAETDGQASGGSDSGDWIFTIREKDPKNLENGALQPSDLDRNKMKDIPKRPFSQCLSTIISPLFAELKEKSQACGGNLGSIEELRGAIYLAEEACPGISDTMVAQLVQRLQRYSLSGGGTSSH
Homeodomain-interacting protein kinase 3 (Homo sapiens), sequence (Q9H422 whole entry, looked up): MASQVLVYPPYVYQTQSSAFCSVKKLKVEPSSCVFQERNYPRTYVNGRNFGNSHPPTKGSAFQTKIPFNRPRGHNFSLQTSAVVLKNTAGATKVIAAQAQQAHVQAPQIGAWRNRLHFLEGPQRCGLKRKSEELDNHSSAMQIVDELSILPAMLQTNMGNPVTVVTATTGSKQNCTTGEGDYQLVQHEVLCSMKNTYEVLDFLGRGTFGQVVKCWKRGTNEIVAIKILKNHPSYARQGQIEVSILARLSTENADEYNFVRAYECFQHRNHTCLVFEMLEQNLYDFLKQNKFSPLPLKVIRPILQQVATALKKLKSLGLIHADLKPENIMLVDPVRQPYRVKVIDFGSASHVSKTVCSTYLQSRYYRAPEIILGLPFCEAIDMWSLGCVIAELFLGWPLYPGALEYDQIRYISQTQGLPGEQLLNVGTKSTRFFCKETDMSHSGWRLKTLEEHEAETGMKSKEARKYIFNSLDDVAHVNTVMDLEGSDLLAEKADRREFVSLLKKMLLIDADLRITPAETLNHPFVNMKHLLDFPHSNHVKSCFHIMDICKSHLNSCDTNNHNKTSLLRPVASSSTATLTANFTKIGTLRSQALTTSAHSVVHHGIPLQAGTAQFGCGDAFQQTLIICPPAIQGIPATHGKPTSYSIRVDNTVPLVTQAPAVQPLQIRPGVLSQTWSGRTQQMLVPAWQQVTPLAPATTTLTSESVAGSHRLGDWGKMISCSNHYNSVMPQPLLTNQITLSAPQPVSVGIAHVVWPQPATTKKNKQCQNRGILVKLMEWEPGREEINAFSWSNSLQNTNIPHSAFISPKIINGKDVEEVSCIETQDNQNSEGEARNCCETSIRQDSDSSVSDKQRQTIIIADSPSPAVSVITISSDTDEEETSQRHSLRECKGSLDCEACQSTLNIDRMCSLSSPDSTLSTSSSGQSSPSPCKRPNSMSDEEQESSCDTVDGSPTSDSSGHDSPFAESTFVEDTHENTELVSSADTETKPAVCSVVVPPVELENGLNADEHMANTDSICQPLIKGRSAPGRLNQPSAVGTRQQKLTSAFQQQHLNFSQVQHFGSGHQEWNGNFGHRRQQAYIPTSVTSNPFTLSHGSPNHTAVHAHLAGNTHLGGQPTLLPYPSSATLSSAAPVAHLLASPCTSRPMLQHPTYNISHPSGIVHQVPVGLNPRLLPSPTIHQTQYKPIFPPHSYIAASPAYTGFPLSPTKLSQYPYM
Vascular endothelial growth factor receptor 1 (Homo sapiens), sequence (P17948 whole entry): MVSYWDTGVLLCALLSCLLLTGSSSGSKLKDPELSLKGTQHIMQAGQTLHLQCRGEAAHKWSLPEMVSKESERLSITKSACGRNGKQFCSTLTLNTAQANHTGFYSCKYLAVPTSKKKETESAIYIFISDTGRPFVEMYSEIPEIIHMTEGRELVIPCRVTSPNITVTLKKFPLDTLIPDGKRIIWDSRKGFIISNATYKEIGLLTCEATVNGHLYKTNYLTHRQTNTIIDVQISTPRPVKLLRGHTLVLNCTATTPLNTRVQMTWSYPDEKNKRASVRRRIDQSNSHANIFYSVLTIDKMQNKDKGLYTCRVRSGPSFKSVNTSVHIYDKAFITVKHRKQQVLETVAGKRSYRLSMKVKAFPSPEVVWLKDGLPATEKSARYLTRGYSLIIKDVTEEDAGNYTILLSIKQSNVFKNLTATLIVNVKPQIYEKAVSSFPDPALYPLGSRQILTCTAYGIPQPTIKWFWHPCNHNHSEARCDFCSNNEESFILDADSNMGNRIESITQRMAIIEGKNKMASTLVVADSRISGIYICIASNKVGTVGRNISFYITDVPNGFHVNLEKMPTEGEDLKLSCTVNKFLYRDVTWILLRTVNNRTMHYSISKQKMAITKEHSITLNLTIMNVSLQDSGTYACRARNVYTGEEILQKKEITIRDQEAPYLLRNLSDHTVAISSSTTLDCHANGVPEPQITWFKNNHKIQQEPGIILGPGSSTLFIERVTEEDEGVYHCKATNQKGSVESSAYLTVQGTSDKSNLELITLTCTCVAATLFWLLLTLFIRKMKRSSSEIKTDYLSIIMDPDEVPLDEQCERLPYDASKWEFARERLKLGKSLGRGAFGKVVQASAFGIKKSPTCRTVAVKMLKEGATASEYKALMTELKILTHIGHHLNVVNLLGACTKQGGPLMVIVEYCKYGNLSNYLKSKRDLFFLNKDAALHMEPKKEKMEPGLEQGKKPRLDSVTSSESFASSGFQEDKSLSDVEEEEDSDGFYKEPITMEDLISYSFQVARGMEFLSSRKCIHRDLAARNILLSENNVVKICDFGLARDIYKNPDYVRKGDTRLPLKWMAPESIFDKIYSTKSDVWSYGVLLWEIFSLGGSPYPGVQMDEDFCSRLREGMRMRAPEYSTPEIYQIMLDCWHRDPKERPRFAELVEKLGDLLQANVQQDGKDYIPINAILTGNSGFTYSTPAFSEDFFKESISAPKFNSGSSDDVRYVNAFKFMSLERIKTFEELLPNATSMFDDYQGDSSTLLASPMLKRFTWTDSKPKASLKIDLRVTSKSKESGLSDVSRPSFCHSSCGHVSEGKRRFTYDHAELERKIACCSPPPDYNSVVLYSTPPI
Ephrin type-A receptor 5 (Homo sapiens), sequence (P54756 whole entry, canonical isoform): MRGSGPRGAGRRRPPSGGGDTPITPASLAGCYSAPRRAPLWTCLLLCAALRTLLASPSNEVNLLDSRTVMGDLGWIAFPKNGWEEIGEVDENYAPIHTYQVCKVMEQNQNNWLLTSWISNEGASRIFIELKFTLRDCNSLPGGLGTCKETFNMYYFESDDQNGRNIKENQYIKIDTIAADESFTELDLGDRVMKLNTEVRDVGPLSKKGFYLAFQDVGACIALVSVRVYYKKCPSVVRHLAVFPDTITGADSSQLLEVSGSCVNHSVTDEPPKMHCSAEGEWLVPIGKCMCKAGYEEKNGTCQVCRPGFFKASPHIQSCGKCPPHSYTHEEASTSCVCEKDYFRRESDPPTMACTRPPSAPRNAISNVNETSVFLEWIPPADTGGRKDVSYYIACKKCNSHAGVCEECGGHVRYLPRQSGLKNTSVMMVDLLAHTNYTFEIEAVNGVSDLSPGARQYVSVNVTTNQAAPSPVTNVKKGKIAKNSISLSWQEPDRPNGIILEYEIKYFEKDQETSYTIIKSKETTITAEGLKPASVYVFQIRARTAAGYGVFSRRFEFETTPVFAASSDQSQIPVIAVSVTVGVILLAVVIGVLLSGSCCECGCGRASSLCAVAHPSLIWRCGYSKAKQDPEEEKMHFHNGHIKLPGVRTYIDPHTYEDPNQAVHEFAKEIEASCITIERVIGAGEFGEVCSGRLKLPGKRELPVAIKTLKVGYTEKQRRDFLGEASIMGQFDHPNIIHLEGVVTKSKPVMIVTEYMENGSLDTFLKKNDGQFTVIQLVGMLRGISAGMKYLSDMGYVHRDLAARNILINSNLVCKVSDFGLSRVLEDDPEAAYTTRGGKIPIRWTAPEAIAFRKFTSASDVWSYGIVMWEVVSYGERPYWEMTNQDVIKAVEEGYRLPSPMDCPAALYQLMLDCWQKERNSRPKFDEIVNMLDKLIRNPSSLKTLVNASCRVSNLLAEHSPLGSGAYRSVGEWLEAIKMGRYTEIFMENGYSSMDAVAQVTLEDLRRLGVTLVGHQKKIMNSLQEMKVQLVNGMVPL
Tyrosine-protein kinase Fes/Fps (Homo sapiens), sequence (P07332 whole entry): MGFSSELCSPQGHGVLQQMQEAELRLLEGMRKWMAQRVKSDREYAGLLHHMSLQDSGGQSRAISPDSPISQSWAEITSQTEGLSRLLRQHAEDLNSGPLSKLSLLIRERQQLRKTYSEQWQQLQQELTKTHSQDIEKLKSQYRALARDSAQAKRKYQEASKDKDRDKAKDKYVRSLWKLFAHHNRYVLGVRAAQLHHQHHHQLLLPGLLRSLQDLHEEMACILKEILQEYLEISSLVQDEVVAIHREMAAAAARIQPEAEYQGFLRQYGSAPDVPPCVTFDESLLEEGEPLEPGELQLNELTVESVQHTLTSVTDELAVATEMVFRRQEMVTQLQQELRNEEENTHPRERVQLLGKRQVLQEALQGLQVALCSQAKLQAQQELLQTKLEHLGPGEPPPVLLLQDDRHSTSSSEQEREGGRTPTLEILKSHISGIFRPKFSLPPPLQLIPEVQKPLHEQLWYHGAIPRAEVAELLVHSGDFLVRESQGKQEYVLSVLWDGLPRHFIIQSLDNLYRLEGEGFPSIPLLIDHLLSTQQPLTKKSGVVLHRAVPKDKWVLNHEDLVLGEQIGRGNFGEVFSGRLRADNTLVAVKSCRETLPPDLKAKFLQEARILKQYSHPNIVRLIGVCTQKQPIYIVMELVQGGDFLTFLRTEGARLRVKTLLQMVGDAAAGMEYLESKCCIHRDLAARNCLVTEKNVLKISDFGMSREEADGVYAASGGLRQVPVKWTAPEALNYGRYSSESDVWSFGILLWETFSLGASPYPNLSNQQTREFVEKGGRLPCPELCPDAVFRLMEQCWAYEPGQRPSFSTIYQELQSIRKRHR

The inhibition is the change of the read-out against control, counted positive when it falls. For `Cc1[nH]nc(C2CC2)c1-c1ccc2c(-c3ccc(N4CCN(C)CC4)nc3)n[nH]c2c1`, the inhibition in series [1] is 14.7%; in [2], 1%; in series [3], -1%; in [4] it was 13.7%; in series [5], 2.3%; in [6], 12%. Also, the inhibition in [7] was determined as 42%; in series [8], 33%; in series [9], 0.7%.

One may read the fraction unbound as the share of the substance not bound to proteins or other matrix. Read a high fraction unbound as much free substance. Usually AUC stands for concentration integrated over time. Low values mean low exposure, high ones high exposure. In the case of `COC(=O)Nc1cc(-c2c(C3CC3)n[nH]c2C)cc2[nH]ncc12`, the inhibition is 11.7% in series [10]; 0.7% in [11]; 5.3% in [12]; 3.7% in [13]; 6% in series [14]; -2.7% in series [15]. The inhibition was 5.7% in [16]; 5.7% in the series filed under Homo sapiens; 18% in [18]; 0.7% in series [19]; -0.7% in [20]; -1% in series [22]. The fraction unbound in series [17] came to 0.24. Further, the AUC in series [21] came out at 14700 ng·h/mL.

For `Cc1n[nH]c(C)c1-c1ccc2c(NC(=O)c3ccc(N4CCN(C)CC4)cc3)n[nH]c2c1`, the inhibition in series [23] is -0.7%; in series [24], -0.7%; in series [25], -1.7%.
